# Data: ChEMBL document CHEMBL3616436, “Synthesis, cytotoxicity and antimicrobial activity of thiourea derivatives incorporating 3-(trifluoromethyl)phenyl moiety” (Eur J Med Chem, 2015)
# The source made the active and inactive calls. No cut-off for these calls is given here.
# Legend:
# Micrococcus luteus [1] = test: Antimicrobial activity against Micrococcus luteus ATCC 10240 at 400 ug after 18 hrs by disc-diffusion method; assay type: functional; details: ATCC 10240, 18 h, read-out: IZ
# Procedure, shortened: (§1)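 Disc diffusion on Mueller-Hinton II agar per CLSI; 9 mm paper discs loaded with 400 µg compound from DMSO solution, dried, placed on agar; growth inhibition zone diameter read after 18 h at 35°C.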
# Micrococcus luteus [2] = test: Antimicrobial activity against Micrococcus luteus ATCC 9341 at 400 ug after 18 hrs by disc-diffusion method; assay type: functional; details: ATCC 9341, 18 h, read-out: IZ; procedure, shortened: as §1
# [3] = Antiviral activity against Bovine viral diarrhea virus 1-NADL ATCC VR-534 infected in MDBK cells assessed as protection against virus-induced cytopathogenicity after 3 to 4 days by MTT assay; assay type: functional, cell-based; details: Bovine viral diarrhea virus isolates and strains, ATCC VR-534, MDBK
# Procedure, shortened: (§2)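 Cells seeded in 96-well plates (BHK 5x10^4, MDBK 3x10^4 cells/well), grown overnight to confluence, infected at m.o.i. 0.01 (BHK for Reo-1, MDBK for BVDV); serial compound dilutions in maintenance medium with 0.5% inactivated FBS added after 1 h; viability by MTT after 3–4 days at 37°C; EC50 for 50% protection by linear regression.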
# [4] = tested on: Vesicular stomatitis virus; test: Antiviral activity against Vesicular stomatitis virus ATCC VR 1540 infected in African green monkey Vero 76 cells assessed as reduction of virus-plaque formation after 2 days by crystal violet staining; assay type: functional, organism-based; details: ATCC VR 1540, Vero, 48 h
# Human alphaherpesvirus 1 = test: Antiviral activity against Human herpesvirus 1 KOS ATCC VR-1493 infected in African green monkey Vero 76 cells assessed as reduction of virus-plaque formation after 3 days by crystal violet staining; assay type: functional, organism-based; details: Human alphaherpesvirus 1, KOS ATCC VR1493, Vero, 72 h
# Procedure, shortened: (§3)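 Plaque reduction: Vero-76 at 2x10^5 cells/well grown to confluent monolayers, infected 2 h at 50–100 PFU/well; after removing unadsorbed virus, overlay of D-MEM, 1% inactivated FBS, 0.75% methylcellulose with or without serial compound dilutions; 3 days at 37°C, fixed and stained with crystal violet in 50% ethanol, plaques counted; EC50 by linear regression.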
# [5] = tested on: Staphylococcus epidermidis; test: Antimicrobial activity against Staphylococcus epidermidis ATCC 12228 at 400 ug after 18 hrs by disc-diffusion method; assay type: functional; details: ATCC 12228, 18 h, read-out: IZ; procedure, shortened: as §1
# Staphylococcus aureus [6] = test: Antimicrobial activity against Staphylococcus aureus ATCC 29213 at 400 ug after 18 hrs by disc-diffusion method; assay type: functional; details: ATCC 29213, 18 h, read-out: IZ; procedure, shortened: as §1
# Proteus vulgaris = test: Antimicrobial activity against Proteus vulgaris NCTC 4635 at 400 ug after 18 hrs by disc-diffusion method; assay type: functional; procedure, shortened: as §1
# [7] = tested on: Staphylococcus epidermidis; test: Antimicrobial activity against Staphylococcus epidermidis ATCC 35984 at 400 ug after 18 hrs by disc-diffusion method; assay type: functional; details: ATCC 35984, 18 h, read-out: IZ; procedure, shortened: as §1
# Yellow fever virus = test: Antiviral activity against Yellow fever virus 17D infected in BHK cells assessed as protection against virus-induced cytopathogenicity after 3 to 4 days by MTT assay; assay type: functional, cell-based
# Vaccinia virus = test: Antiviral activity against Human Vaccinia virus ATCC VR-1549 infected in African green monkey Vero 76 cells assessed as reduction of virus-plaque formation after 3 days by crystal violet staining; assay type: functional, organism-based; details: Orthopoxvirus vaccinia, ATCC VR-1549, Vero, 72 h
# [8] = Cytotoxicity against BHK cells assessed as cell viability after 48 to 96 hrs by MTT assay; assay type: cell-based, Mesocricetus auratus; details: hamster
# [9] = tested on: Human immunodeficiency virus 1; test: Antiviral activity against HIV1 3B infected in human MT4 cells assessed as protection against virus-induced cytopathogenicity by MTT assay; assay type: functional, organism-based; details: Human immunodeficiency virus 1, 3B
# [10] = tested on: Mycobacterium tuberculosis; test: Antimycobacterial activity against drug-sensitive Mycobacterium tuberculosis Spec. 192; assay type: functional
# Procedure, shortened: (§4)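 Classical test-tube successive-dilution method in Youmans' modification of Proskauer and Beck liquid medium with 10% bovine serum. Inoculum came from 14-day cultures. DMSO stock was 10 mg/mL, diluted geometrically in medium. Tubes were incubated at 37 °C. Concentrations tested were 3.1, 6.2, 12.5, 25, 50 and 100 µg/ml. MIC is the minimum concentration inhibiting growth relative to compound-free tubes.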
# [11] = Cytotoxicity against bovine MDBK cells assessed as cell viability after 48 to 96 hrs by MTT assay; assay type: cell-based, Bos taurus; details: cattle
# Poliovirus 1 = test: Antiviral activity against Poliovirus type 1 ATCC VR-1562 infected in African green monkey Vero 76 cells assessed as reduction of virus-plaque formation after 2 days by crystal violet staining; assay type: functional, organism-based; details: Enterovirus C, ATCC VR-1562, Vero, 48 h
# Staphylococcus aureus [12] = test: Antimicrobial activity against Staphylococcus aureus ATCC 25923 after 18 hrs by twofold serial microdilution method; assay type: functional; details: ATCC 25923, 18 h
# [13] = tested on: Staphylococcus epidermidis; test: Antimicrobial activity against Staphylococcus epidermidis ATCC 12228 after 18 hrs by twofold serial microdilution method; assay type: functional; details: ATCC 12228, 18 h
# [14] = tested on: Staphylococcus epidermidis; test: Antimicrobial activity against Staphylococcus epidermidis ATCC 35984 after 18 hrs by twofold serial microdilution method; assay type: functional; details: ATCC 35984, 18 h
# Staphylococcus aureus [15] = test: Antimicrobial activity against Staphylococcus aureus ATCC 6538 at 400 ug after 18 hrs by disc-diffusion method; assay type: functional; details: ATCC 6538, 18 h, read-out: IZ; procedure, shortened: as §1
# Enterococcus hirae = test: Antimicrobial activity against Enterococcus hirae ATCC 10541 at 400 ug after 18 hrs by disc-diffusion method; assay type: functional; details: ATCC 10541, 18 h, read-out: IZ; procedure, shortened: as §1
# Coxsackievirus B5 = test: Antiviral activity against Human coxsackievirus B5 ATCC VR-29 infected in African green monkey Vero 76 cells assessed as reduction of virus-plaque formation after 3 days by crystal violet staining; assay type: functional, organism-based; details: Enterovirus B, ATCC VR-29, Vero, 72 h; procedure, shortened: as §3
# Staphylococcus aureus [16] = test: Antimicrobial activity against Staphylococcus aureus ATCC 6538 after 18 hrs by twofold serial microdilution method; assay type: functional; details: ATCC 6538, 18 h
# [17] = tested on: Mycobacterium tuberculosis; test: Antimycobacterial activity against Mycobacterium tuberculosis H37Rv ATCC 25618; assay type: functional; procedure, shortened: as §4
# Staphylococcus aureus [18] = test: Antimicrobial activity against Staphylococcus aureus ATCC 29213 after 18 hrs by twofold serial microdilution method; assay type: functional; details: ATCC 29213, 18 h
# Staphylococcus aureus [19] = test: Antimicrobial activity against Staphylococcus aureus NCTC 4163 after 18 hrs by twofold serial microdilution method; assay type: functional; details: NCTC 4163, 18 h
# [20] = Cytotoxicity against human MT4 cells; assay type: cell-based
# Enterococcus faecalis = test: Antimicrobial activity against Enterococcus faecalis ATCC 29212 at 400 ug after 18 hrs by disc-diffusion method; assay type: functional; details: ATCC 29212, 18 h, read-out: IZ; procedure, shortened: as §1
# Bacillus cereus = test: Antimicrobial activity against Bacillus cereus ATCC 11778 at 400 ug after 18 hrs by disc-diffusion method; assay type: functional; details: ATCC 11778, 18 h, read-out: IZ; procedure, shortened: as §1
# Staphylococcus aureus [21] = test: Antimicrobial activity against Staphylococcus aureus ATCC 25923 at 400 ug after 18 hrs by disc-diffusion method; assay type: functional; details: ATCC 25923, 18 h, read-out: IZ; procedure, shortened: as §1
# Staphylococcus aureus [22] = test: Antimicrobial activity against Staphylococcus aureus NCTC 4163 at 400 ug after 18 hrs by disc-diffusion method; assay type: functional; details: NCTC 4163, 18 h, read-out: IZ; procedure, shortened: as §1
# [23] = tested on: Mammalian orthoreovirus 1; test: Antiviral activity against Reovirus type-1 ATCC VR-214 infected in BHK cells assessed as protection against virus-induced cytopathogenicity after 3 to 4 days by MTT assay; assay type: functional, cell-based; details: Mammalian orthoreovirus 1, ATCC VR-214, BHK; procedure, shortened: as §2
# Bacillus subtilis = test: Antimicrobial activity against Bacillus subtilis ATCC 6633 at 400 ug after 18 hrs by disc-diffusion method; assay type: functional; details: ATCC 6633, 18 h, read-out: IZ; procedure, shortened: as §1
# [24] = Cytotoxicity against African green monkey Vero 76 cells assessed as cell viability after 48 to 96 hrs by crystal violet staining; assay type: cell-based; details: chlorocebus sabaeus
smiles,measurement,setting,value
COc1cccc(NC(=S)Nc2cccc(C(F)(F)F)c2)c1,zone of inhibition at 400 µg/disc,Micrococcus luteus [1],19 mm
same,zone of inhibition at 400 µg/disc,Micrococcus luteus [2],24 mm
same,EC50,[3],> 52 µM
same,EC50,[4],> 20 µM
same,EC50,Human alphaherpesvirus 1,> 20 µM
same,zone of inhibition at 400 µg/disc,[5],22 mm
same,zone of inhibition at 400 µg/disc,Staphylococcus aureus [6],22 mm
same,inhibition zone (IZ),Proteus vulgaris,inactive
same,zone of inhibition at 400 µg/disc,[7],21 mm
same,EC50,Yellow fever virus,> 12 µM
same,EC50,Vaccinia virus,> 20 µM
same,CC50,[8],12 µM
same,EC50,[9],> 26 µM
same,MIC,[10],> 100 µg/mL
same,CC50,[11],52 µM
same,EC50,Poliovirus 1,> 20 µM
same,MIC,Staphylococcus aureus [12],32 µg/mL
same,MIC,[13],32 µg/mL
same,MIC,[14],32 µg/mL
same,zone of inhibition at 400 µg/disc,Staphylococcus aureus [15],23 mm
same,zone of inhibition at 400 µg/disc,Enterococcus hirae,12 mm
same,EC50,Coxsackievirus B5,> 20 µM
same,MIC,Staphylococcus aureus [16],32 µg/mL
same,MIC,[17],> 100 µg/mL
same,MIC,Staphylococcus aureus [18],32 µg/mL
same,MIC,Staphylococcus aureus [19],32 µg/mL
same,CC50,[20],26 µM
same,zone of inhibition at 400 µg/disc,Enterococcus faecalis,13 mm
same,zone of inhibition at 400 µg/disc,Bacillus cereus,19 mm
same,zone of inhibition at 400 µg/disc,Staphylococcus aureus [21],20 mm
same,zone of inhibition at 400 µg/disc,Staphylococcus aureus [22],20 mm
same,EC50,[23],> 12 µM
same,zone of inhibition at 400 µg/disc,Bacillus subtilis,20 mm
same,CC50,[24],20 µM
